Results on nine compounds are retold here after ChEMBL document CHEMBL1932986, “Synthesis and in vitro antimycobacterial activity of compounds derived from (R)- and (S)-2-amino-1-butanol - The crucial role of the configuration” (Eur J Med Chem, 2012).

Type in all cases: functional
The test system of one assay is Candida tropicalis. As to the kind of experiment: Antifungal activity against Candida tropicalis ATCC 20336 at 50 mg/ml after 72 hrs by agar diffusion test. The settings on record: for zone of inhibition at 50000 µg/mL: ATCC 20336, 72 h, read-out: DIZ. The method in brief: (§1)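 Agar diffusion: yeasts grown on yeast peptone dextrose agar and fungi on potato dextrose agar. Wells are filled with […] of compound solution in DMSO at various concentrations, and the clear-zone diameter is measured. Bracketed values give the lowest concentration (mg/ml) that produces a zone >11 mm. A first screen is run at 50 mg/ml.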
In general terms: A growth-free zone around the sample is the usual read-out of agar diffusion tests.

In a further assay the test system is Bacillus mycoides. The experiment in a line: Antibacterial activity against Bacillus mycoides DSMZ 274 at 50 mg/ml after 24 hrs by agar diffusion test. The settings on record: for zone of inhibition at 50000 µg/mL: DSMZ 274, 24 h, read-out: DIZ. An outline of the steps:
(§2)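 Agar diffusion: wells in agar filled with […] DMSO solution of compound at various concentrations; diameter of clear zone around application point measured. Bacteria grown 24 h at 37 °C on nutrient agar. Compounds first screened at 50 mg/ml; those active then tested at lower concentrations. Bracketed value = lowest concentration (mg/ml) giving zone >11 mm, reported only if activity retained at ≤1.25 mg/ml.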

Another assay has as its system Staphylococcus aureus. As to the kind of experiment: Antibacterial activity against Staphylococcus aureus NRRL B 313 at 50 mg/ml after 24 hrs by agar diffusion test. The settings on record: for zone of inhibition at 50000 µg/mL: NRRL B 313, 24 h, read-out: DIZ. An outline of the steps: (§3)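 Agar diffusion: bacteria grown 24 h at 37 °C on nutrient agar. Wells in the agar are filled with […] of compound solution in DMSO at various concentrations. The diameter of the clear zone around the application point is measured. Bracketed values give the lowest concentration (mg/ml) that produces a zone >11 mm. A first screen is run at 50 mg/ml.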

The test system of another assay is Acinetobacter johnsonii. The experiment in a line: Antibacterial activity against Acinetobacter johnsonii ATCC 17909 at 50 mg/ml after 24 hrs by agar diffusion test. Particulars: for zone of inhibition at 50000 µg/mL: ATCC 17909, 24 h, read-out: DIZ. An outline of the steps:
as §2

Assay [1] has as its system Micrococcus luteus. As to the kind of experiment: Antibacterial activity against Micrococcus luteus ATCC 9631 at 50 mg/ml after 24 hrs by agar diffusion test. The settings on record: for zone of inhibition at 50000 µg/mL: ATCC 9631, 24 h, read-out: DIZ. The method in brief: as §2
The test system of a further assay is Saccharomyces cerevisiae. The experiment in a line: Antifungal activity against Saccharomyces cerevisiae ATCC 9763 at 50 mg/ml after 72 hrs by agar diffusion test. Particulars: for zone of inhibition at 50000 µg/mL: ATCC 9763, 72 h, read-out: DIZ. The method in brief: as §1
The subject of assay [2] is Mycobacterium tuberculosis. The experiment in a line: Antimycobacterial activity against Mycobacterium tuberculosis H37Rv after 45 days. The method in brief:
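Canetti proportion method. Compound in DMSO is added to Löwenstein–Jensen egg medium before coagulation (30 min, 85 °C), tested at three levels plus a lower one where needed. Tubes are inoculated with H37Rv at 10⁵ cells/ml and incubated 45 days at 37 °C. Colony counts versus drug-free control give percentage inhibition.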

For the next assay, the system named is Penicillium chrysogenum. As to the kind of experiment: Antifungal activity against Penicillium chrysogenum CECT 2802 at 50 mg/ml after 72 hrs by agar diffusion test. Particulars: for zone of inhibition at 50000 µg/mL: CECT 2802, 72 h, read-out: DIZ. An outline of the steps:
as §1

The next assay relates to Bacillus subtilis. As to the kind of experiment: Antibacterial activity against Bacillus subtilis ATCC 6633 at 50 mg/ml after 24 hrs by agar diffusion test. The settings on record: for zone of inhibition at 50000 µg/mL: ATCC 6633, 24 h, read-out: DIZ. An outline of the steps:
as §2

The subject of a further assay is Escherichia coli. As to the kind of experiment: Antibacterial activity against Escherichia coli ATCC 8739 at 50 mg/ml after 24 hrs by agar diffusion test. Particulars: for zone of inhibition at 50000 µg/mL: ATCC 8739, 24 h, read-out: DIZ. An outline of the steps:
as §2

The next assay deals with Bacillus cereus. As to the kind of experiment: Antibacterial activity against Bacillus cereus ATCC 11778 at 50 mg/ml after 24 hrs by agar diffusion test. Particulars: for zone of inhibition at 50000 µg/mL: ATCC 11778, 24 h, read-out: DIZ. An outline of the steps:
as §2

The next assay has as its system Priestia megaterium. The experiment in a line: Antibacterial activity against Bacillus megaterium NRRL 1353895 at 50 mg/ml after 24 hrs by agar diffusion test. Particulars: for zone of inhibition at 50000 µg/mL: NRRL 1353895, 24 h, read-out: DIZ. The method in brief:
as §2

The test system of assay [3] is Micrococcus luteus. As to the kind of experiment: Antibacterial activity against Sarcina lutea ATCC 9341 at 50 mg/ml after 24 hrs by agar diffusion test. Particulars: for zone of inhibition at 50000 µg/mL: ATCC 9341, 24 h, read-out: DIZ. The method in brief:
as §3

The subject of a further assay is Bacillus. As to the kind of experiment: Antibacterial activity against Bacillus idosus B 241 at 50 mg/ml after 24 hrs by agar diffusion test. Particulars: for zone of inhibition at 50000 µg/mL: B 241, 24 h, read-out: DIZ. The method in brief: as §2

Values after ≈ are worked out from the molar mass of the structure shown. Active and inactive are the calls of the source. The calls are words filed in the database; no cut-off is given here. A value given as a limit tells only on which side of the number the result lay.

The term MIC denotes the lowest concentration that inhibits growth of the organism. A low value points to greater potency. Take `CC[C@H](CO)NC(=O)c1ccc2ccccc2c1`: the “diameter of the inhibition zone (DIZ)” value with Candida tropicalis, with Bacillus mycoides, in the assay on Staphylococcus aureus, with Acinetobacter johnsonii, in the assay on Micrococcus luteus [1] and in the assay with Saccharomyces cerevisiae was “inactive” throughout. Besides, the “diameter of the inhibition zone (DIZ)” value in the assay on Penicillium chrysogenum, in the assay on Bacillus subtilis, in the assay on Escherichia coli, in the assay with Bacillus cereus, in the assay with Priestia megaterium and in the assay on Micrococcus luteus [3] was “inactive” in each case. Moreover, in the assay on Bacillus, the “diameter of the inhibition zone (DIZ)” value was “inactive”. This compound returned an MIC in [2] of over 20.6 µM.
`CC[C@H](CO)N1C(=O)CCC1=O`: the “diameter of the inhibition zone (DIZ)” value in the assay with Candida tropicalis, in the assay with Bacillus mycoides, in the assay with Staphylococcus aureus, with Acinetobacter johnsonii, in the assay on Micrococcus luteus [1] and with Saccharomyces cerevisiae was “inactive” each time. For the same compound, the “diameter of the inhibition zone (DIZ)” value with Penicillium chrysogenum, in the assay on Bacillus subtilis, in the assay on Escherichia coli, in the assay on Bacillus cereus, with Priestia megaterium and with Micrococcus luteus [3] was “inactive” throughout. Further, the “diameter of the inhibition zone (DIZ)” value in the assay on Bacillus is “inactive”. This compound also displayed an MIC in assay [2] of over 29.2 µM.
Turning to `CC[C@H](CO)NCc1ccc(-c2ccccc2)cc1`, the zone of inhibition at 50000 µg/mL worked out at 18 mm with Candida tropicalis; 18 mm with Bacillus mycoides; 20 mm with Staphylococcus aureus; 20 mm with Acinetobacter johnsonii; 17 mm with Micrococcus luteus [1]; 18 mm with Saccharomyces cerevisiae. The zone of inhibition at 50000 µg/mL in the assay on Penicillium chrysogenum turned out to be 40 mm; with Bacillus subtilis, 18 mm; with Escherichia coli, 28 mm; with Bacillus cereus, 15 mm; in the assay on Priestia megaterium it was 19 mm; with Micrococcus luteus [3], 17 mm. The zone of inhibition at 50000 µg/mL with Bacillus amounted to 18 mm. For the same compound, in [2], the MIC is over 19.6 µM.
Consider `CC[C@H](CO)NCc1cccc2ccccc12`, for which the zone of inhibition at 50000 µg/mL amounted to 30 mm with Candida tropicalis; 18 mm in the assay on Bacillus mycoides; 16 mm with Staphylococcus aureus; 20 mm in the assay with Acinetobacter johnsonii; 17 mm with Micrococcus luteus [1]; 32 mm in the assay on Saccharomyces cerevisiae. Also, the zone of inhibition at 50000 µg/mL in the assay on Penicillium chrysogenum was 22 mm; with Bacillus subtilis, 17 mm; in the assay on Escherichia coli, 28 mm; in the assay on Bacillus cereus, 15 mm; with Priestia megaterium it was 10 mm; in the assay on Micrococcus luteus [3], 13 mm. Besides, the zone of inhibition at 50000 µg/mL with Bacillus was 18 mm. The same compound showed an MIC in assay [2] of 21.8 µM (≈ 5 µg/mL).
With `CC[C@H](CO)NCc1ccncc1`, the “diameter of the inhibition zone (DIZ)” value in the assay on Candida tropicalis, in the assay on Bacillus mycoides, with Staphylococcus aureus, in the assay on Acinetobacter johnsonii, with Micrococcus luteus [1] and in the assay on Saccharomyces cerevisiae was “inactive” each time. The “diameter of the inhibition zone (DIZ)” value in the assay with Penicillium chrysogenum, in the assay with Bacillus subtilis, in the assay on Escherichia coli, in the assay with Bacillus cereus, with Priestia megaterium and with Micrococcus luteus [3] was “inactive” each time. The “diameter of the inhibition zone (DIZ)” value with Bacillus is “inactive”. In addition, the MIC in [2] turned out to be 27.7 µM (≈ 5 µg/mL).
As to `CC[C@H](CO)NC(=O)C(C)(C)C`, the “diameter of the inhibition zone (DIZ)” value with Candida tropicalis, with Acinetobacter johnsonii, in the assay on Micrococcus luteus [1], in the assay on Saccharomyces cerevisiae, with Penicillium chrysogenum and with Escherichia coli was “inactive” in each case. Further, the “diameter of the inhibition zone (DIZ)” value with Priestia megaterium and in the assay on Micrococcus luteus [3] was “inactive” in each case. The zone of inhibition at 50000 µg/mL worked out at 11 mm in the assay with Bacillus mycoides; 15 mm with Staphylococcus aureus; 15 mm in the assay on Bacillus subtilis; 16 mm with Bacillus cereus; 11 mm in the assay with Bacillus. Also, in assay [2], the MIC was found to be 28.9 µM (≈ 5 µg/mL).
As for `CC[C@H](CO)NC(=O)c1ccncc1`, the “diameter of the inhibition zone (DIZ)” value in the assay on Candida tropicalis, in the assay on Bacillus mycoides, in the assay on Staphylococcus aureus, in the assay on Acinetobacter johnsonii, in the assay on Micrococcus luteus [1] and with Saccharomyces cerevisiae was “inactive” each time. Also, the “diameter of the inhibition zone (DIZ)” value in the assay with Penicillium chrysogenum, in the assay on Bacillus subtilis, with Escherichia coli, with Bacillus cereus, in the assay on Priestia megaterium and in the assay on Micrococcus luteus [3] was “inactive” each time. The “diameter of the inhibition zone (DIZ)” value in the assay with Bacillus was “inactive”. Besides, the MIC in assay [2] was over 25.7 µM.
In the case of `CC[C@H](CO)N(CC(=O)Nc1c(C)cccc1C)CC(=O)Nc1c(C)cccc1C`, the “diameter of the inhibition zone (DIZ)” value in the assay with Candida tropicalis, with Acinetobacter johnsonii, with Saccharomyces cerevisiae, in the assay with Penicillium chrysogenum, in the assay with Bacillus subtilis and in the assay on Escherichia coli was “inactive” each time. The “diameter of the inhibition zone (DIZ)” value in the assay on Priestia megaterium and in the assay on Micrococcus luteus [3] was “inactive” in each case. Also, the zone of inhibition at 50000 µg/mL with Bacillus mycoides worked out at 12 mm; in the assay on Staphylococcus aureus it was 15 mm; with Micrococcus luteus [1] it was 12 mm; in the assay with Bacillus cereus, 11 mm; in the assay on Bacillus, 10 mm. This compound showed an MIC in assay [2] of over 12.2 µM.
Take `CC[C@H](CO)/N=C1\C[C@H]2CC[C@]1(C)C2(C)C`: the “diameter of the inhibition zone (DIZ)” value with Candida tropicalis, in the assay with Staphylococcus aureus, in the assay with Acinetobacter johnsonii, in the assay with Micrococcus luteus [1], in the assay with Saccharomyces cerevisiae and in the assay with Penicillium chrysogenum was “inactive” throughout. In addition, the “diameter of the inhibition zone (DIZ)” value in the assay on Bacillus subtilis, in the assay with Escherichia coli, with Bacillus cereus, in the assay on Micrococcus luteus [3] and with Bacillus was “inactive” each time. The zone of inhibition at 50000 µg/mL in the assay with Bacillus mycoides was 11 mm; in the assay with Priestia megaterium, 10 mm. The compound further yielded an MIC in assay [2] of over 22.4 µM.
